The source made the active and inactive calls. The rule behind the calls is not given here. Square brackets hold non-standard residues; d marks the D form. Peptide text beside a SMILES is read from it. Phg = N[C@H](C(=O)O)c1ccccc1; NMeA = CN[C@@H](C)C(=O)O
How the values were obtained:
[1] = test system: MCF7; experiment: Cytotoxicity against human MCF7 cells assessed as cell viability after by MTT assay; format: functional
How it was run: (§1)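 MTT viability assay. MDA-MB-231 cells were seeded at 1 × 10⁴ cells/well and MCF-7 cells at 2 × 10⁴ cells/well, then held 24 h at 37 °C in 5% CO₂. Medium was replaced with treatments; vehicle controls received matched DMSO. After 72 h, MTT (10 mg/ml stock) was added for 2 h in the dark. Formazan was dissolved in DMSO and read at 550 nm. Viability relative to untreated control at 100 µM.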

[2] = test system: MDA-MB-231; experiment: Cytotoxicity against human MDA-MB-231 cells assessed as cell viability after by MTT assay; format: functional; how it was run: as §1
[3] = molecular target: E3 ubiquitin-protein ligase XIAP (Homo sapiens, UniProt P98170); experiment: Binding affinity to XIAP BIR3-domain (unknown origin)
E3 ubiquitin-protein ligase XIAP, sequence (P98170 whole entry): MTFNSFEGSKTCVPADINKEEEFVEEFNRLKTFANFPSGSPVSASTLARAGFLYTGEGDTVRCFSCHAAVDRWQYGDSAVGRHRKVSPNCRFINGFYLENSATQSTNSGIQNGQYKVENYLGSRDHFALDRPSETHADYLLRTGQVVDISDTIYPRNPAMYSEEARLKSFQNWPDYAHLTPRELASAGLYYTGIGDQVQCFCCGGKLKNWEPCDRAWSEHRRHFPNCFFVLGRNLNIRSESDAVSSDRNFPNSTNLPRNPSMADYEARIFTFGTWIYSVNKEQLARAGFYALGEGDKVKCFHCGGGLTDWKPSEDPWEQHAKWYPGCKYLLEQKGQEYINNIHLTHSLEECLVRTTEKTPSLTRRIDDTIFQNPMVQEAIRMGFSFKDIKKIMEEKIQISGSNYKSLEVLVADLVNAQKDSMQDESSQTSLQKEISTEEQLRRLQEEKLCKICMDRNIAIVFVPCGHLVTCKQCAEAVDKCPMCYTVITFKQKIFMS

Row | Compound | Activity [1] | Activity [2] | Kd [3]
1 | CN[C@@H](C)C(=O)N[C@H](C(=O)N1C[C@H](Oc2ccccc2)C[C@H]1C(=O)NC(c1ccccc1)c1ccccc1)C(C)(C)C | 58.6% | 50.3% | 
2 | CN[C@@H](C)C(=O)N[C@H](C(=O)N1C[C@H](Oc2ccccc2)C[C@H]1C(=O)N[C@@H]1CCCc2ccccc21)C(C)(C)C | 70.8% | 58.1% | 
3 | CN[C@@H](C)C(=O)N[C@H](C(=O)N1C[C@H](c2ccccc2)C[C@H]1C(=O)NC(c1ccccc1)c1ccccc1)C(C)(C)C | 62.3% | 50.1% | 
4 | CN[C@@H](C)C(=O)N[C@H](C(=O)N1C[C@H](c2ccccc2)C[C@H]1C(=O)N[C@@H]1CCCc2ccccc21)C(C)(C)C | 79.4% | 54.6% | 
5 | CC(C)[C@H](NC(=O)[C@H](C)N)C(=O)N1CCC[C@H]1C(=O)N[C@H](C(=O)N[C@@H](Cc1ccc(O)cc1)C(N)=O)c1ccccc1 (H-AVP[Phg]Y-NH2) | inactive | inactive | 30 nM
6 | CN[C@@H](C)C(=O)N[C@H](C(=O)N1CCC[C@H]1C(=O)N[C@@H](Cc1ccccc1)C(=O)N[C@@H](Cc1ccc(O)cc1)C(N)=O)C(C)C (H-[NMeA]VPFY-NH2) | inactive | inactive | 40 nM
7 | H-AVPFY-NH2 | inactive | inactive | 60 nM

— ChEMBL document CHEMBL2412994, “Solid phase synthesis of Smac/DIABLO-derived peptides using a 'Safety-Catch' resin: identification of potent XIAP BIR3 antagonists” (Bioorg Med Chem, 2013)
